High-throughput results: PubChem, several laboratories
The list is not random: actives were taken first. Their share in the collection is about 2.6%.
SENP7 block: SENP7 protease inhibitors, primary screen, biochemical, luminescence, uHTS | inhibition, % at 5 µM | recombinant SENP7, Z-RLRGG-aminoluciferin luminescence, 40 min | hit rate 1.5% among 330,000 | Sentrin-specific protease 7 (Homo sapiens), Q9BQF6 | AID 434973, 2010;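 active means inhibition above about 50% at the single test dose, limit read from the data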
Target sequence (Q9BQF6 706-1050 limits assumed): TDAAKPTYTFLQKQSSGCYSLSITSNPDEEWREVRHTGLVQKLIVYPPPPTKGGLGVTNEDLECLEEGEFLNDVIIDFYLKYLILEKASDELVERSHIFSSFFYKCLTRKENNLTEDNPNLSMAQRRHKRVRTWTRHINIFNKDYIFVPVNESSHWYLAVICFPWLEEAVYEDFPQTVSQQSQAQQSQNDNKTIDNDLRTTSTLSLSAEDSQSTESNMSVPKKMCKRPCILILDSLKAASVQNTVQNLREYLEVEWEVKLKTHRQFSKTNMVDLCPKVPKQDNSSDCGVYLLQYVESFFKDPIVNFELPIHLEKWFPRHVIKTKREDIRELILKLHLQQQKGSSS
Platelet DG rel: inhibitors of platelet dense granule secretion, primary screen, cell-based, MLPCN, human platelets. human platelet-rich plasma, SFLLRN dense granule ATP release, luminescence. AID 1663, 2009. hit rate 0.22% among 300,000. inhibition, %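 (compounds screened at 7.5 µM in platelet-rich plasma)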;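 active means mean replicate score, as percent of positive control, at or above 50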
SENP1 FRET inh: human SENP1 catalytic domain inhibitors, primary screen, biochemical, FRET, uHTS; Sentrin-specific protease 1 (Homo sapiens), Q9P0U3; recombinant SENP1 catalytic domain, CyPet-SUMO1-YPet FRET cleavage; inhibition, % at 10 µM; hit rate 0.21% among 360,000; AID 624204, 2012;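 active means inhibition at least 30% at 10 µM, raw YFP signal under a set limit, fluorescence ratio 0.5 to 1.5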
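Material – human SENP1 catalytic domain · Input – SENP1 enzyme, 20 pM final · Compound dosing – single concentration of 10 µM compound, 0.5% DMSO final · Timing – enzyme reaction for 50 min at room temperature, dark · Measured by – FRET fluorescence in CFP and YFP emission channels · Control set – no-enzyme wells low, DMSO-plus-enzyme wells high control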
SENP6 block: SENP6 protease inhibitors, primary screen, biochemical, luminescence, uHTS. AID 2599, 2010. Sentrin-specific protease 6 (Homo sapiens), Q9GZR1. Recombinant SENP6 catalytic domain, aminoluciferin luminescence. inhibition, % at 10 µM. hit rate 1.8% among 330,000;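 active means inhibition above about 50% at the single tested dose, limit read from the data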
SENP8 block-1: human SENP8 protease inhibitors, primary screen, biochemical, fluorescence, Nedd8 protein substrate, uHTS; Sentrin-specific protease 8 (Homo sapiens), Q96LD8; recombinant SENP8; inhibition, % at 20 µM; hit rate 0.64% among 360,000; AID 602440, 2012; in the data active means inhibition mostly above about 40%, no sharp cut-off; inactive means mostly below about 27%
Target sequence (Q96LD8 whole entry, looked up): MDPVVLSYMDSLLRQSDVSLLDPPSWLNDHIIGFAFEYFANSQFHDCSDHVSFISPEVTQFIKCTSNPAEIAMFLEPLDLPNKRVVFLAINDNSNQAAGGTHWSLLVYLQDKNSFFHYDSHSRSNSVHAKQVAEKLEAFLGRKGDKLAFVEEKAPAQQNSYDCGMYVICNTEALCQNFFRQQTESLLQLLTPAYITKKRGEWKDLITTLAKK
SENP8 block-2: SENP8 protease inhibitors, primary screen, biochemical, luminescence; purified SENP8, Z-RLRGG-aminoluciferin cleavage; inhibition, % at 10 µM; hit rate 1.2% among 330,000; in the data active means inhibition above about 50%
SENP8 conf: human SENP8 protease inhibitors, confirmation, biochemical, Nedd8 protein substrate, single concentration; inhibition, % at 25 µM; hit rate 15% among 1,400; purified SENP8, Nedd8-AMC/pro-Nedd8 cleavage fluorescence, 30 min; shares compounds with SENP8 block-1; in the data active means inhibition mostly above about 39%, no sharp cut-off; inactive means mostly below about 34%
Each line names hits and unclear results; the compound was inactive in the other large screens (follow-up assays come after a bar, where shown).

CC1CCC(=NNc2ccc(C(F)(F)F)cc2[N+](=O)[O-])CC1 (stereo not given)	SENP8 block-1 43 | SENP8 conf inactive
Cc1ccccc1N1CC(=O)N(c2ccccc2C)CC1=O	none
CC(Oc1ccccc1)C(=O)NC1=NCCS1 (stereo not given)	none
CN1C2=CC=CC=CC2=[N+](C)C12C=CC(=[N+]([O-])[O-])C=C2[N+](=O)[O-] (stereo not given)	SENP8 block-1 53 | SENP8 conf inactive
COC(=O)c1ccc(CSC2=NC[C@@H]3[C@@H]4C(=O)N(Cc5ccccc5)C(=O)[C@@H]4[C@](C)(C(=O)OC)N23)cc1	none (no result: Platelet DG rel, SENP6 block, SENP8 block-2)
COc1ccc(NCc2ccc([N+](=O)[O-])s2)c(OC)c1	SENP8 block-1 57 (no result: SENP7 block, Platelet DG rel, SENP6 block, SENP8 block-2) | SENP8 conf 78
Cc1cnc(C=NNC(N)=S)c2cccc(N)c12	SENP8 block-1 82 (no result: SENP7 block, Platelet DG rel, SENP6 block, SENP8 block-2) | SENP8 conf 43
CC1=C(C(=O)OC(C)C)C2(O)C(=O)c3ccccc3C2(O)N1 (stereo not given)	none
Cc1ccc(C)c(-n2nnnc2SCC(=O)NNC(=O)c2ccco2)c1	none
Cc1[nH]cnc1CN1CCc2c(c3ccccc3n2C)C1=O	SENP8 block-1 83.8 | SENP8 conf 76.3
CCN1CCSc2ccc(C(=O)NCc3ccccc3F)cc21	none
CC(=O)c1cccc(NC(=O)c2ccc(CN3CCc4ccccc4C3)cc2)c1	none
COc1c(S(=O)(=O)N2CCN(C(=O)c3ccco3)CC2)ccc(Cl)c1Cl	none
COc1cc(OC)cc(C(=O)Nn2c(C)nc3ccccc3c2=O)c1	none
O=C1CCC(=O)N1c1ccc(NC2CCN(Cc3ccccc3)CC2)c([N+](=O)[O-])c1	none
CCN(CC)S(=O)(=O)c1ccc(NC(=O)Cc2cccs2)cc1	none
O=C1CN(c2ccc(Cl)cc2)C(=O)CN1NC(=S)Nc1ccc(Cl)cc1	SENP8 block-1 42.7 | SENP8 conf inactive
COc1cccc(C=Nc2ccc3c(c2)OCCO3)c1O	SENP8 block-1 53 | SENP8 conf inactive
O=C(O)C1Oc2cc3ccccc3cc2O1	none
COc1ccc2oc(C(=O)Nc3ccc(N4CCOCC4)cc3)c(C)c2c1	none
CC1CC(C)CN(CC(=O)NNC(=O)COc2ccc(Cl)cc2)C1 (stereo not given)	none (no result: Platelet DG rel)
COc1ccc(O)c(C(c2c(C)[nH][nH]c2=O)c2c(C)[nH][nH]c2=O)c1	SENP8 block-1 76 | SENP8 conf 47
CCN(CC)S(=O)(=O)c1cccc(C(=O)NCCCn2ccnc2)c1	SENP8 block-1 42 | SENP8 conf inactive
O=[N+]([O-])c1c(NCCCO)cc(SCc2ccco2)c2nonc12	SENP8 block-1 42 | SENP8 conf inactive
CCNc1ccc(C(=O)OCC(=O)NC(C)c2ccccc2)cc1[N+](=O)[O-] (stereo not given)	SENP8 block-1 40 | SENP8 conf inactive
O=[N+]([O-])c1c(Nc2ccccc2O)cc(Cl)c2nonc12	SENP8 block-1 42 | SENP8 conf inactive
CC1=NN(c2ccc(C)c(C)c2)C(=O)C1C(c1cccc(O)c1)C1C(=O)N(c2ccc(C)c(C)c2)N=C1C (stereo not given)	SENP8 block-1 80.9 | SENP8 conf 51.9
O=C(NCc1ccccc1Cl)c1cc2c(s1)CS(=O)(=O)C2	none
CCOC(=O)C1=CCN(S(=O)(=O)c2ccccc2C)C1c1ccc(Cl)c(Cl)c1 (stereo not given)	none (no result: SENP7 block, Platelet DG rel, SENP6 block, SENP8 block-2)
CCOc1cc(C(c2c(C)[nH][nH]c2=O)c2c(C)[nH][nH]c2=O)ccc1O	SENP8 block-1 47 | SENP8 conf 53
COc1ccc(-c2cc(-c3cc(OC)ccc3O)[nH]n2)cc1	none
CN(C(=O)Nc1cccc([N+](=O)[O-])c1)c1ccccc1	none (no result: SENP7 block, Platelet DG rel, SENP6 block, SENP8 block-2)
O=C(COC(=O)c1cc(S(=O)(=O)N2CCc3ccccc3C2)ccc1Cl)NCc1ccco1	SENP8 block-1 42 | SENP8 conf 57
COc1ccc([N+](=O)[O-])cc1NC(=S)NC(=O)C(C)(C)C	SENP8 block-1 40 | SENP8 conf inactive
CCc1nc2ccc(C(=O)Nc3cccc(C(C)=O)c3)cc2nc1CC	none
CCN(CC)c1ccc(N=Cc2ccccc2[N+](=O)[O-])cc1	SENP8 block-1 66.4 | SENP8 conf inactive
CCN(CC)S(=O)(=O)c1cccc(C(=O)NC(C(=O)NNC(=O)c2ccccc2F)C(C)C)c1 (stereo not given)	none (no result: SENP7 block, Platelet DG rel, SENP6 block, SENP8 block-2)
O=C1c2ccccc2-c2n[nH]c3cccc1c23	none (no result: Platelet DG rel)
Cc1ccc(NC(=O)c2cc3c(s2)CCCC3)cc1	none
c1ccc(-c2nnc(-c3ccco3)o2)cc1	none
Cc1ccc(-c2nn(-c3ccccc3)cc2CN(Cc2ccccc2)C(=O)c2ccco2)o1	none
O=C1NCCCN1Cc1ccc(Cl)cc1	none
Cc1ccc(NC(=O)CN2c3cccc4cccc(c34)S2(=O)=O)cc1	none (no result: Platelet DG rel)
CC(C)c1ccc(N2C(=O)CC(NNC(=O)c3ccccc3Cl)C2=O)cc1 (stereo not given)	none
CN(C)c1cccc2c1c(NC(=O)c1ccc(Cl)cc1)nn2C	SENP8 block-1 60 | SENP8 conf inactive
O=C(O/N=C\c1ccc(N2CCCCC2)c([N+](=O)[O-])c1)c1ccc(Cl)cc1Cl	SENP8 block-1 49 | SENP8 conf inactive
Cc1ccc(C(=O)N/N=C/c2ccc([N+](=O)[O-])s2)cc1	SENP8 block-1 44 | SENP8 conf inactive
COC(=O)c1ccc(N/C(=N/S(=O)(=O)c2ccccc2)c2ccccc2)cc1	none
O=C1OC(N2C(=O)CC[C@H]2C(=O)Nc2ccc(Br)cc2F)c2ccccc21 (stereo not given in full)	SENP8 block-1 54 | SENP8 conf inactive
O=C(CCO)c1ccc(O)cc1	SENP8 block-1 44 | SENP8 conf inactive
Cc1ccccc1NC(=O)Cn1c(C)nc2ccc(N)cc2c1=O	none
O=C(N/N=C/c1ccc(Cl)cc1Cl)c1ccc2nc[nH]c2c1	none
